Measurements taken from ChEMBL document CHEMBL1129558, “2(S)-((3,5-bis(trifluoromethyl)benzyl)-oxy)-3(S)-phenyl-4- ((3-oxo-1,2,4-triazol-5-yl)methyl)morpholine (1): a potent, orally active, morpholine-based human neurokinin-1 receptor antagonist” (J Med Chem, 1996).

Assays:
[1] = molecular target: Substance-P receptor (Homo sapiens, UniProt P25103); assay: Displacement of [125I]-labeled SP from human Tachykinin receptor 1 expressed in CHO cells; assay type: cell-based
In short: (§1)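 Human receptor expressed in CHO cells; values are given as mean with SD from 3 determinations unless otherwise stated.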

[2] = Physicochemical property was determined; assay type: ADME
[3] = system: Cavia porcellus; assay: SP-induced dermal inflammation assay in guinea pig after peroral administration followed by SP challenge id after 1 hr; assay type: functional; conditions: oral, read-out: ID50 (the source's name)
In short: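 Guinea pigs received antagonist orally, then an intradermal substance P challenge 1 h later. Read-out was SP-induced plasma extravasation in skin. Dose–response data used 5–12 animals per data point.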

[4] = Inhibition of [3H]diltiazem binding to L-type [Ca2+] channel in rabbit skeletal muscle; assay type: tissue-based, Oryctolagus cuniculus, Muscle tissue
[5] = molecular target: T1, Neuromedin-K receptor (Homo sapiens, UniProt P29371); assay: Displacement of [125I]-labeled SP from the human Tachykinin receptor 3 expressed in CHO cells; assay type: cell-based; in short: as §1
T1 sequence (P29371 whole entry): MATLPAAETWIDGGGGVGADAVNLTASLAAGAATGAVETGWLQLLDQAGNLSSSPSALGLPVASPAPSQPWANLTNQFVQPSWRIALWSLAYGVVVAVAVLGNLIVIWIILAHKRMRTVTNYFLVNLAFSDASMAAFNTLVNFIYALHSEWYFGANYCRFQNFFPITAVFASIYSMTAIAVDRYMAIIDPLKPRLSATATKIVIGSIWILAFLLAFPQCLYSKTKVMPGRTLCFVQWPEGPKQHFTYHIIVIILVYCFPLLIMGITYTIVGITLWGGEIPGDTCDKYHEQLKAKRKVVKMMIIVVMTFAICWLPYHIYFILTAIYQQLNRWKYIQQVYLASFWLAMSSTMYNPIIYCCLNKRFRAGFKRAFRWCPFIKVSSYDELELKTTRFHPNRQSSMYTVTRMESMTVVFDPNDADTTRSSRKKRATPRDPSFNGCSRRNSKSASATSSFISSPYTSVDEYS

[6] = molecular target: T2, Substance-K receptor (Homo sapiens, UniProt P21452); assay: Displacement of [125I]-labeled SP from the human Tachykinin receptor 2 expressed in CHO cells; assay type: cell-based; in short: as §1
T2 sequence (P21452 whole entry): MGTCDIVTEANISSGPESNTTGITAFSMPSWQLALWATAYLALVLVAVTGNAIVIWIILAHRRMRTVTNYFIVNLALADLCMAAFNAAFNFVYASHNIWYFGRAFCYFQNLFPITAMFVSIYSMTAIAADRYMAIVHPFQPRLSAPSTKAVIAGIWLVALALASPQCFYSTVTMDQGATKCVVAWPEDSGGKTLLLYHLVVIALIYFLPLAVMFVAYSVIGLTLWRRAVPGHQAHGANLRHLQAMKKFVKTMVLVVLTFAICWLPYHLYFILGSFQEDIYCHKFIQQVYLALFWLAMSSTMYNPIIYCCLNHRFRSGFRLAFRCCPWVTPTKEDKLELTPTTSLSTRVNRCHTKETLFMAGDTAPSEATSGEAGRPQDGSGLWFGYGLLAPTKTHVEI

[7] = Physicochemical property pKa of benzyl amine was determined
[8] = Physicochemical property pKa of piperdine amine was determined

Chain of Substance-P receptor (P25103 whole entry): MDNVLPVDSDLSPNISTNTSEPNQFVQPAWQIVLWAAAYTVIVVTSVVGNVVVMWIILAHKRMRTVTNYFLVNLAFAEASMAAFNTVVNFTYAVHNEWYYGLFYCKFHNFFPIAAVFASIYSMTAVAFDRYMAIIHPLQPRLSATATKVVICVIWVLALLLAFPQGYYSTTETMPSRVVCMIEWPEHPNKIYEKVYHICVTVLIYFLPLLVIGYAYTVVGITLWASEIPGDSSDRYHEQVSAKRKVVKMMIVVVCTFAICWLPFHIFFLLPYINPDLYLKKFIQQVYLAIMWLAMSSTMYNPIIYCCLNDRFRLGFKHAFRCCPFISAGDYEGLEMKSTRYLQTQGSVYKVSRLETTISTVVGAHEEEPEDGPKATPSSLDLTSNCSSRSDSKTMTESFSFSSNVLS

## COC(=O)CN1CCO[C@H](OCc2cc(C(F)(F)F)cc(C(F)(F)F)c2)[C@@H]1c1ccccc1
[1]
  IC50: 1.6 nM

## FC(F)(F)c1cc(CO[C@H]2OCCN(Cn3cncn3)[C@H]2c2ccccc2)cc(C(F)(F)F)c1
[1]
  IC50: 0.13 nM

## NC(=O)CN1CCO[C@H](OCc2cc(C(F)(F)F)cc(C(F)(F)F)c2)[C@@H]1c1ccccc1
[1]
  IC50: 1.1 nM

## O=C(O)CN1CCO[C@H](OCc2cc(C(F)(F)F)cc(C(F)(F)F)c2)[C@@H]1c1ccccc1
[1]
  IC50: 66 nM

## O=c1[nH]nc(CN2CCO[C@H](OCc3cc(C(F)(F)F)cc(C(F)(F)F)c3)[C@@H]2c2ccccc2)[nH]1
[2]
  pKa: < 3
[3]
  ED50: 0.009 mg/kg
[4]
  IC50: 11000 nM
[1]
  IC50: 0.09 nM
[5]
  IC50: 150 nM
[6]
  IC50: 7000 nM

## FC(F)(F)c1cc(CO[C@@H]2OCCN[C@H]2c2ccccc2)cc(C(F)(F)F)c1 (stereo in doubt; 12)
[1]
  IC50: 376 nM

## FC(F)(F)c1cc(CO[C@H]2OCCN[C@@H]2c2ccccc2)cc(C(F)(F)F)c1 (stereo in doubt; 13)
[1]
  IC50: 287 nM

## FC(F)(F)c1cc(CO[C@@H]2OCCN[C@@H]2c2ccccc2)cc(C(F)(F)F)c1 (stereo in doubt; 14)
[1]
  IC50: 59 nM

## FC(F)(F)c1cc(CO[C@H]2OCCN[C@@H]2c2ccccc2)cc(C(F)(F)F)c1 (stereo in doubt; 20)
[1]
  IC50: 21 nM

## FC(F)(F)c1cc(CO[C@@H]2OCCN[C@@H]2c2ccccc2)cc(C(F)(F)F)c1 (stereo in doubt; 21)
[1]
  IC50: 116 nM

## FC(F)(F)c1cc(CO[C@@H]2OCCN[C@H]2c2ccccc2)cc(C(F)(F)F)c1 (stereo in doubt; 22)
[1]
  IC50: 19 nM

## COc1ccccc1CN[C@H]1CCCN[C@H]1c1ccccc1 [CP-99994]
[7]
  pKa: 4
[8]
  pKa: 8.7
[3]
  ED50: 1.6 mg/kg
[4]
  IC50: 4000 nM
